ChEMBL document CHEMBL1138222, “9-Benzylidene-naphtho[2,3-b]thiophen-4-ones as novel antimicrotubule agents-synthesis, antiproliferative activity, and inhibition of tubulin polymerization” (J Med Chem, 2006)
Calls of active or inactive are those of the source. The calls are words filed in the database; no cut-off is given here.

Experiments:
[1] = Cell cycle arrest in KB/HeLa cells by accumulation at S phase at 31.6 nM; type: functional, cell-based; settings: Homo sapiens
Method in brief: (§1)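 Subconfluent KB/HeLa cells were treated with a concentration series for 24 h at 37 °C, then detached and fixed in 70% ethanol. DNA was stained with propidium iodide alongside RNase digestion and measured by flow cytometry. Phase fractions came from cell-cycle modelling software, and IC50 from nonlinear regression.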

[2] = Cell cycle arrest in KB/HeLa cells by accumulation at S phase at 100 nM; type: functional, cell-based; settings: Homo sapiens; method in brief: as §1
[3] = Cell cycle arrest in KB/HeLa cells by accumulation at S phase at 316 nM; type: functional, cell-based; settings: Homo sapiens; method in brief: as §1
[4] = Cell cycle arrest in KB/HeLa cells by accumulation at G2/M phase at 1 nM; type: functional, cell-based; settings: Homo sapiens; method in brief: as §1
[5] = Cell cycle arrest in KB/HeLa cells by accumulation at G2/M phase at 3.16 nM; type: functional, cell-based; settings: Homo sapiens
[6] = Cell cycle arrest in KB/HeLa cells by accumulation at G2/M phase at 10 nM; type: functional, cell-based; settings: Homo sapiens; method in brief: as §1
[7] = Cell cycle arrest in KB/HeLa cells by accumulation at G2/M phase at 31.6 nM; type: functional, cell-based; settings: Homo sapiens; method in brief: as §1
[8] = Cell cycle arrest in KB/HeLa cells by accumulation at G2/M phase at 100 nM; type: functional, cell-based; settings: Homo sapiens; method in brief: as §1
[9] = Cell cycle arrest in KB/HeLa cells by accumulation at G2/M phase at 316 nM; type: functional, cell-based; settings: Homo sapiens; method in brief: as §1
[10] = Cell cycle arrest in KB/HeLa cells by accumulation at G1 phase at 1 nM; type: functional, cell-based; settings: Homo sapiens; method in brief: as §1
[11] = Cell cycle arrest in KB/HeLa cells by accumulation at G1 phase at 3.16 nM; type: functional, cell-based; settings: Homo sapiens; method in brief: as §1
[12] = Cell cycle arrest in KB/HeLa cells by accumulation at G1 phase at 10 nM; type: functional, cell-based; settings: Homo sapiens; method in brief: as §1
[13] = Cell cycle arrest in KB/HeLa cells by accumulation at G1 phase at 31.6 nM; type: functional, cell-based; settings: Homo sapiens; method in brief: as §1
[14] = Cell cycle arrest in KB/HeLa cells by accumulation at G1 phase at 100 nM; type: functional, cell-based; settings: Homo sapiens; method in brief: as §1
[15] = Cell cycle arrest in KB/HeLa cells by accumulation at G1 phase at 316 nM; type: functional, cell-based; settings: Homo sapiens; method in brief: as §1
[16] = Cell cycle arrest in KB/HeLa cells by accumulation at G2/M phase; type: functional, cell-based; settings: Homo sapiens; method in brief: as §1
[17] = Antiproliferative activity against KB/HeLa cells by XTT assay after 48 hrs; type: functional, cell-based; settings: Homo sapiens
Method in brief: (§2)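 Tumour cell lines were seeded at 1 × 10^3 to 8 × 10^4 cells/well for logarithmic growth and exposed to a concentration series for 48 h. Proliferation was read as cellular metabolic activity by XTT. IC50 came from dose-response curves by nonlinear regression, with at least two replicates.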

[18] = test system: RKO; assay: Antiproliferative activity against RKO cells with ectopic-induced p27kip1-expression by XTT assay after 48 hrs; type: functional, cell-based; settings: Homo sapiens
Method in brief: (§3)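 RKO colon adenocarcinoma cells carry an ecdysone-inducible p27kip1 vector. On day 1 they were plated with 3 µM ponasterone A (induced, 2 × 10^4 cells/well) or without it (not induced, 6 × 10^3 cells/well) and held 24 h at 37 °C. Compound or DMSO control was then added for 48 h at 37 °C, followed by a standard XTT read-out.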

[19] = test system: MDR; assay: Antiproliferative activity against LT12 MDR cells by XTT assay after 48 hrs; type: functional, cell-based; settings: Rattus norvegicus; method in brief: as §2
[20] = test system: L1210; assay: Antiproliferative activity against L1210 cells by XTT assay after 48 hrs; type: functional, cell-based; settings: Mus musculus, L1210, 48 h; method in brief: as §2
[21] = test system: L1210; assay: Antiproliferative activity against L1210 VCR cells by XTT assay after 48 hrs; type: functional, cell-based; settings: Mus musculus, L1210, 48 h; method in brief: as §2
[22] = test system: P388; assay: Antiproliferative activity against P388 cells by XTT assay after 48 hrs; type: functional, cell-based; settings: Mus musculus, P388, 48 h; method in brief: as §2
[23] = test system: P388; assay: Antiproliferative activity against P388 ADR cells by XTT assay after 48 hrs; type: functional, cell-based; settings: Mus musculus, P388, 48 h; method in brief: as §2
[24] = Cell cycle arrest in KB/HeLa cells by accumulation at S phase at 1 nM; type: functional, cell-based; settings: Homo sapiens; method in brief: as §1
[25] = Cell cycle arrest in KB/HeLa cells by accumulation at S phase at 3.16 nM; type: functional, cell-based; settings: Homo sapiens; method in brief: as §1
[26] = Cell cycle arrest in KB/HeLa cells by accumulation at S phase at 10 nM; type: functional, cell-based; settings: Homo sapiens; method in brief: as §1
[27] = cells; settings: Rattus norvegicus, LT12, 48 h
[28] = Cell cycle arrest in KB/HeLa cells by accumulation at G2/M phase at 0.1 nM; type: functional, cell-based; settings: Homo sapiens; method in brief: as §1
[29] = Cell cycle arrest in KB/HeLa cells by accumulation at G2/M phase at 0.3 nM; type: functional, cell-based; settings: Homo sapiens; method in brief: as §1
[30] = Cell cycle arrest in KB/HeLa cells by accumulation at G1 phase at 0.1 nM; type: functional, cell-based; settings: Homo sapiens; method in brief: as §1
[31] = Cell cycle arrest in KB/HeLa cells by accumulation at G1 phase at 0.3 nM; type: functional, cell-based; settings: Homo sapiens; method in brief: as §1
[32] = Cell cycle arrest in KB/HeLa cells by accumulation at S phase at 0.1 nM; type: functional, cell-based; settings: Homo sapiens; method in brief: as §1
[33] = Cell cycle arrest in KB/HeLa cells by accumulation at S phase at 0.3 nM; type: functional, cell-based; settings: Homo sapiens; method in brief: as §1
[34] = test system: K562; assay: Antiproliferative activity against human K562 cell line; type: functional, cell-based
[35] = target: Tubulin (Sus scrofa, UniProt P02554+P02550); assay: Inhibition of tubulin polymerization in porcine brain
[36] = target: T1, Tubulin (Homo sapiens) (UniProt P68371+Q9H4B7+P0DPH7+P68366+Q13509+Q71U36+P04350+Q3ZCM7+P07437+P68363+Q9BQE3+Q6PEY2+Q13885+Q9BVA1+Q9BUF5); assay: Displacement of [3H]colchicine from tubulin by SPA assay; type: protein-complex assay
[37] = target: T1, Tubulin (Homo sapiens); assay: Displacement of [3H]paclitaxel from tubulin by SPA assay; type: protein-complex assay
[38] = test system: SK-OV-3; assay: Antiproliferative activity against SKOV3 cells by XTT assay after 48 hrs; type: functional, cell-based; settings: Homo sapiens, SK-OV-3, 48 h; method in brief: as §2
[39] = test system: SF-268; assay: Antiproliferative activity against SF268 cells by XTT assay after 48 hrs; type: functional, cell-based; settings: Homo sapiens, SF-268, 48 h; method in brief: as §2
[40] = test system: NCI-H460; assay: Antiproliferative activity against NCI-H460 cells by XTT assay after 48 hrs; type: functional, cell-based; settings: Homo sapiens, NCI-H460, 48 h; method in brief: as §2
[41] = test system: RKO; assay: Antiproliferative activity against RKO cells by XTT assay after 48 hrs; type: functional, cell-based; settings: Homo sapiens; method in brief: as §3

COC(=O)Nc1nc2cc(C(=O)c3cccs3)ccc2[nH]1 [NOCODAZOLE]
Activity [1]: 25.7% | Activity [2]: 26.1% | Activity [3]: 6% | Activity [4]: 11.1% | Activity [5]: 10.6% | Activity [6]: 10% | Activity [7]: 9.9% | Activity [8]: 51.4% | Activity [9]: 93.2% | Activity [10]: 65.2% | Activity [11]: 64.6% | Activity [12]: 64.2% | Activity [13]: 64.4% | Activity [14]: 22.3% | Activity [15]: 0.9% | EC50 [16]: 91 nM | IC50 [17]: 140 nM | IC50 [18]: > 10000 nM | IC50 [19]: 70 nM | IC50 [20]: 50 nM | IC50 [21]: 90 nM | IC50 [22]: 80 nM | IC50 [23]: 170 nM | Activity [24]: 23.6% | Activity [25]: 24.8% | Activity [26]: 25.7% | IC50 [27]: 40 nM

CC[C@]1(O)C[C@H]2CN(CCc3c([nH]c4ccccc34)[C@@](C(=O)OC)(c3cc4c(cc3OC)N(C=O)[C@H]3[C@@](O)(C(=O)OC)[C@H](OC(C)=O)[C@]5(CC)C=CCN6CC[C@]43[C@@H]65)C2)C1 [VINCRISTINE]
Activity [1]: 7.2% | Activity [2]: 4.8% | Activity [3]: 5.9% | Activity [28]: 11.1% | Activity [29]: 11.7% | Activity [4]: 17.2% | Activity [5]: 65.8% | Activity [6]: 86.7% | Activity [7]: 92.6% | Activity [8]: 95.1% | Activity [9]: 93.8% | Activity [30]: 61.2% | Activity [31]: 64.5% | Activity [10]: 53.7% | Activity [11]: 6.5% | Activity [12]: 0.5% | Activity [13]: 1% | Activity [14]: 0.2% | Activity [15]: 0.2% | EC50 [16]: 2.4 nM | Activity [32]: 27.7% | Activity [33]: 24% | Activity [24]: 28.3% | Activity [25]: 26% | Activity [26]: 13.1%

COc1ccc(/C=C2/c3ccccc3C(=O)c3ccsc32)cc1OC
IC50 [34]: 320 nM

COc1ccc(/C=C2/c3ccccc3C(=O)c3ccsc32)c(O)c1
IC50 [34]: 230 nM | IC50 [35]: 770 nM

O=[N+]([O-])c1ccc(COc2c3ccccc3cc3sccc23)cc1
IC50 [34]: 3130 nM

O=C1c2ccccc2/C(=C/c2ccc(O)cc2)c2sccc21
IC50 [34]: 810 nM

COc1ccc(/C=C2/c3ccccc3C(=O)c3ccsc32)c(OC)c1O
IC50 [34]: 80 nM | Activity [36]: 0.29 µM | Activity [37]: inactive | IC50 [35]: 500 nM | IC50 [17]: 190 nM | IC50 [38]: 40 nM | IC50 [39]: 50 nM | IC50 [40]: 280 nM | IC50 [18]: > 9000 nM | IC50 [41]: 40 nM | IC50 [19]: 190 nM | IC50 [20]: 130 nM | IC50 [21]: 170 nM | IC50 [22]: 140 nM | IC50 [23]: 160 nM | IC50 [27]: 180 nM

COc1cc(/C=C2/c3ccccc3C(=O)c3ccsc32)ccc1O
IC50 [34]: 100 nM | IC50 [35]: 880 nM

COc1ccc(/C=C2/c3ccccc3C(=O)c3ccsc32)cc1O
IC50 [34]: 230 nM | IC50 [35]: 1400 nM

O=C1c2ccccc2/C(=C/c2ccc([N+](=O)[O-])cc2)c2sccc21
IC50 [34]: 720 nM | IC50 [35]: > 10000 nM

O=C1c2ccccc2/C(=C/c2cc(Br)c(O)c(Br)c2)c2sccc21
IC50 [34]: 6690 nM

O=C1c2ccccc2/C(=C/c2ccccc2)c2sccc21
IC50 [34]: 330 nM | IC50 [35]: 6200 nM

COc1ccc(/C=C2/c3ccccc3C(=O)c3ccsc32)cc1
IC50 [34]: 440 nM | IC50 [35]: 3300 nM

c1ccc(COc2c3ccccc3cc3sccc23)cc1
IC50 [34]: 2380 nM

COc1cc(COc2c3ccccc3cc3sccc23)cc(OC)c1OC
IC50 [34]: 8950 nM | IC50 [35]: > 10000 nM

COc1cc2c(c(OC)c1OC)-c1ccc(OC)c(=O)cc1[C@@H](NC(C)=O)CC2 [COLCHICINE]
Activity [1]: 11.9% | Activity [2]: 5.1% | Activity [3]: 5.2% | Activity [29]: 10.1% | Activity [4]: 10% | Activity [6]: 32.1% | Activity [7]: 87.6% | Activity [8]: 94.7% | Activity [9]: 94.5% | Activity [31]: 63.3% | Activity [10]: 64.7% | Activity [11]: 64.3% | Activity [12]: 32.2% | Activity [13]: 0.5% | Activity [14]: 0.3% | Activity [15]: 0.3% | EC50 [16]: 14 nM | IC50 [17]: 30 nM | IC50 [18]: > 10000 nM | Activity [33]: 26.6% | Activity [24]: 25.4% | Activity [25]: 25.1% | Activity [26]: 35.7%
